# Screens from PubChem BioAssay.
# ABHD5-PLIN5 inh – blocks binding of human ABHD5 to perilipin-5 | Q00G26+Q8WTS1 | Split G. princeps luciferase complementation, luminescence, 4 h | inhibition, % at 4 µM | hit rate 0.78% among 360,000 | AID 602281;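 active means inhibition above the mean inhibition across every tested compound plus 3 SD, cut at about 22% in these data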;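 further: 0% = DMSO only wells and the 100% control is not disclosed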
# Beta2AR agonist – human beta-2 adrenergic receptor agonism by FAP; P07550; Am2.2-beta2AR cells, FAP receptor internalization, flow cytometry; response, % (concentration not given with the values); hit rate 0.43% among 340,000; AID 504454;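 active means response above a set limit, near 3 SD of response in nonfluorescent compounds, cut at about 42% in these data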
# MC4R barr agon – agonists of human melanocortin 4 receptor (MC4R) beta-arrestin | hit rate 0.98% among 360,000 | activation, % at 8.9 µM | U2OS MC4R beta-arrestin complementation, luminescence; percent of melanotan II response, DMSO zero;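 active means activation above a per-plate cutoff, the mean activation of sample wells on that plate plus 3 SD, cut at about 8% in these data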
# Target sequence (P32245 whole entry, looked up): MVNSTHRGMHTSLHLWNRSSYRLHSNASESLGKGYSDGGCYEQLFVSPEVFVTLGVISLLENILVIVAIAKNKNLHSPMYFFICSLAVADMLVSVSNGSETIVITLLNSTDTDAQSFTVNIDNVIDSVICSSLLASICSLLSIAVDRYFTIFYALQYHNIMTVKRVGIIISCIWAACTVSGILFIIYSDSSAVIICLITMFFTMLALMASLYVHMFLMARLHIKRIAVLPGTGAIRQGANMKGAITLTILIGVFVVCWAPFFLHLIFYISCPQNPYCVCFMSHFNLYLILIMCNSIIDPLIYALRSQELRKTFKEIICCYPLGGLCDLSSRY
# PfG6PD inh – PfG6PD (Plasmodium falciparum) enzyme inhibition; PfGluPho enzyme, NADPH resazurin-diaphorase fluorescence; inhibition, % at 20 µM; hit rate 0.78% among 350,000;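 active means inhibition reaching at least a set limit at 20 µM in the primary screen, cut at about 59% in these data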;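 further: 0% = DMSO wells with substrate and 100% = DMSO wells lacking glucose-6-phosphate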
# MC4R antag cAMP – blocks human MC4R cAMP signaling | P32245 | MC4R-expressing cells, MTII-stimulated cAMP, LANCE TR-FRET | inhibition, % at 6.5 µM | hit rate 0.48% among 360,000;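 active means inhibition above its plate's cutoff, the mean of tested wells on that plate plus 3 SD, cut at about 29% in these data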;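 further: 0% = Melanotan II alone and 100% = Melanotan II plus saturating MCL0020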
#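 system = U2OS cells with stable human MC4R expression | also added = Melanotan II challenge after compound preincubation | dosing = one concentration, 6.5 µM nominal | incubation = compound 30 min, challenge 1 h, detection 1 h | measured by = TR-FRET with Eu-cAMP and labeled anti-cAMP, 671 nm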
# PfG6PD confirm – confirmation of Plasmodium falciparum G6PD inhibitors; AID 504753; recombinant PfGluPho, NADPH-diaphorase-resazurin fluorescence; hit rate 34% among 2,400; shares compounds with PfG6PD inh; inhibition, % at 20 µM;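 active means inhibition of at least 50% at 20 µM in any single replicate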;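 further: 0% = DMSO with substrate and 100% = DMSO lacking glucose-6-phosphate substrate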
# Diaphorase 10uM – counter-screen for P. falciparum G6PD inhibitors: diaphorase inhibitors, oxidizers; shares compounds with PfG6PD inh; inhibition, % at 20 µM; diaphorase-coupled resazurin reduction, fluorescence, NADPH 10 uM; hit rate 39% among 820;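 active means average inhibition reaching 50% or more with the compound at 20 µM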;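 further: resorufin red fluorescence formed as diaphorase reduces resazurin using NADPH; 0% = DMSO with enzyme and 100% = DMSO without enzyme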
# Diaph ctr 30uM – inhibits diaphorase or oxidizes, flagging false PfG6PD hits; shares compounds with PfG6PD inh; Diaphorase/resazurin coupled assay, resorufin fluorescence, 30 uM NADPH; inhibition, % at 20 µM; hit rate 29% among 820; AID 504863;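 active means inhibition averaging 50% or more, tested at 20 µM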;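 further: 0% = DMSO with enzyme and 100% = DMSO wells lacking diaphorase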
# Active calls of the source: *; nt = no result shown; ! = not active in a repeat. Rows were chosen to be rich in hits. Some 3% of all compounds tested hit in one or more screens of this group.
SMILES,ABHD5-PLIN5 inh,Beta2AR agonist,MC4R barr agon,PfG6PD inh,MC4R antag cAMP,PfG6PD confirm,others
O=S(=O)(c1ccc2oc(=S)[nH]c2c1)N1CCOCC1,-3,1,-4,66*,-3,19,
O=C(Nc1ccnn1C1CCN(CCCc2ccccc2)CC1)c1ccccc1Cl,-2,10,-1,4,-2,nt,
CCN(CC)C(=O)CSc1nc2c(sc(=S)n2-c2ccccc2)c(=O)n1-c1ccc(OC)cc1OC,-11,3,-1,79*,22,39,
CCOC(=O)Cc1csc(N/N=C\c2ccc(N(C)C)cc2)n1,-11,6,-3,3,6,nt,
Cc1c(C(=O)Nc2ccncc2)sc2nc(-c3ccccc3)cn12,0,-6,6,78*,1,24,
O=C(O)CSc1cc(NS(=O)(=O)c2cccc([N+](=O)[O-])c2)c2ccccc2c1O,-8,7,0,106*,12,89*,Diaphorase 10uM=51*;Diaph ctr 30uM=41
CC(=O)Nc1ccc(S(=O)(=O)NCC(=O)OC(C)c2ccccc2Cl)cc1 (centres undefined),5,0,-5,7,21,nt,
Clc1ccccc1-c1nnc2sc(-c3ccc4c(c3)OCO4)nn12,-1,2,4,63*,-18,41,
C[C@H]1CN([C@@H](C)CO)C(=O)c2cc(Br)cnc2O[C@H]1CN(C)Cc1ccccc1C(=O)O,-1,nt,0,0,12,nt,
CCOc1cccc(CNc2ccc(O)cc2)c1OCc1ccc(Cl)cc1Cl,-51,3,0,69*,-11,26,
O=C1NN=C2CCCCCC12 (centres undefined),-2,nt,1,-24,3,nt,
CCC(CC)C(C(=O)NCc1ccccc1)N(C)Cc1ccc(Cl)c(Cl)c1 (centres undefined),-16,nt,nt,nt,nt,nt,
C/C(=N\N=C1\NC(=O)C(CC(=O)Nc2ccc(Cl)cc2)S1)c1ccco1 (centres undefined),3,-14,0,-12,-3,nt,
O=C(Nc1ccccc1C(=O)O)c1ccc2ccccc2n1,-7,6,0,74*,0,70*,Diaphorase 10uM=59*;Diaph ctr 30uM=68*
CCN(CC)c1ccc(NC(=O)c2cccc(OC)c2)c(C)c1,-7,10,-2,25,-9,nt,
COC(=O)c1cc(CSc2nc3ccc(C)cc3[nH]2)oc1C,-2,-9,-3,61*,-1,17,
Cc1ccc(N2CCN(S(=O)(=O)c3ccc(C)cc3)CC2)cc1,1,0,-1,-7,-5,nt,
CCOC(=O)C1(Cc2ccc(OC)cc2)CCN(C(=O)c2cc(C)nn2C)CC1,-1,-2,0,-5,4,nt,
NC(=S)N/N=C/c1c[nH]c2ccc(OCc3ccccc3)cc12,-11,-10,0,60*,-3,27,
COc1ccccc1N(C)S(=O)(=O)c1ccc(C(=O)OCC(=O)N2CCCCCC2)cc1,-3,-3,-4,9,-3,nt,
Oc1ccc2ccccc2c1C=NC12CN3CCN(CN(C3)C1)C2,-31,7,1,75*,2,41,
Cc1ccc2nc(SCc3nnc(-c4cccs4)o3)[nH]c2c1,-1,-6,0,84*,-1,41,
Cc1cccc(-c2nc3ccccc3c(=O)n2NC(=S)N(C)C)c1,5,5,-1,62*,9,32,
C=CCOc1c(Cl)cc(CNc2ccc3[nH]c(=O)[nH]c3c2)cc1OC,4,-1,0,64*,14,58*,Diaphorase 10uM=21;Diaph ctr 30uM=18
Cc1cnc(C(=O)OCc2ccc(C#N)cc2)cn1,6,-4,1,-13,8,nt,
SMILES,ABHD5-PLIN5 inh,Beta2AR agonist,MC4R barr agon,PfG6PD inh,MC4R antag cAMP,PfG6PD confirm,others
COc1ccc(CSCC(=O)N/N=C/c2ccc(OCC(=O)NCc3ccco3)cc2)cc1,4,4,-1,-9,2,nt,
Cc1ccc2oc(C(=O)N3CCC(O)(c4ccccc4)CC3)c(C)c2c1,-2,-3,1,3,3,nt,
O=C(Nc1ccncc1)c1cc2ccccc2cc1O,-34,11,-2,68*,14,43,
COc1ccccc1OCC#CCNC1CCCCC1C (centres undefined),-2,-6,-4,6,8,nt,
Cc1ccc(Nc2cc(C)c3c(O)cccc3n2)cc1C,0,7,0,125*,4,36,
COc1ccc(C(=O)NCC(=O)NCC(=O)OCC(=O)c2ccc(Br)cc2)cc1,-4,-7,-3,5,20,nt,
COCC1CCCN(C(=O)c2cc(COc3cncc(Cl)c3)on2)C1 (centres undefined),-8,-4,-1,7,2,nt,
Cn1c(CSc2nc3ccccc3n2C)nc2ccccc21,3,-6,-2,78*,7,45,
COc1ccc(-n2c(C)cc(C(=O)Cn3nnc4ccccc4c3=O)c2C)cc1,-5,-3,4,30,9,nt,
CCn1c(SCc2nc3ccccc3[nH]2)nnc1-c1cnccn1,2,20,-3,67*,0,40,
Cc1cccc(NC(=O)Nc2ccc3c(c2)N(C)C(=O)CS3)n1,-6,10,-2,31,3,nt,
COc1ccc(/C=N/NC(=O)c2ccc3c(c2)OCO3)cc1,7,-9,1,13,6,nt,
CC1(C)CC2(CC(c3ccccc3F)c3ccc(O)c(O)c3O2)NC(=S)N1 (centres undefined),-4,4,-1,66*,1,70*,Diaphorase 10uM=23;Diaph ctr 30uM=13
COc1cnn(-c2ccc(C)cc2)c(=O)c1SCc1ccccc1,1,-9,-2,66*,4,3,
Cc1c(Cl)cccc1NC(=O)C1Cc2ccccc2CN1C(=O)c1ccccc1 (centres undefined),-6,0,1,81*,21,36,
COc1cc2[nH]c(=O)n(CCC(=O)N3CCc4ccccc4C3)c(=O)c2cc1OC,3,1,-2,15,-1,nt,
O=C(Nc1sc2c(c1C(=O)O)CCCC2)c1cccc(Cl)c1,2,4,1,62*,1,38,
O=C(NN=Cc1ccccc1Cl)c1cccc2ccccc12,11,-7,0,-3,7,nt,
Cc1ccc(OCC(=O)N/N=C/c2ccccc2)c([N+](=O)[O-])c1,-2,-8,1,20,-7,nt,
O=C(Nc1sc2c(c1C(=O)O)CCC2)c1ccc(F)cc1,2,-3,-2,91*,17,54*,Diaphorase 10uM=42;Diaph ctr 30uM=39
N#Cc1ccc2c(=O)n(-c3ccccc3)sc2c1,-16,nt,-4,123*,13,108*,Diaphorase 10uM=5;Diaph ctr 30uM=-6
